Here are results for 14 molecules from publication PMC5856478 (Biochemistry, 2018).

The test system of data set [1] is Ask1. Put plainly: Ask1 phosphorylation, Western blotting. It is filed as cell-based. As to conditions: MDA-MB-231 cells, 6 h. The method, boiled down: (§1)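 MDA-MB-231 cells in 6 cm dishes were exposed to the test peptide, a TAT-only peptide, a scrambled-order (reverse) TAT peptide or a reference Trx1 inhibitor at 37 °C for 6 h. Cells were then lysed in TBST with 0.1% Triton X-100, 50 mM NaF and EDTA-free protease inhibitors. Equal protein was run on SDS-PAGE and blotted to PVDF. Primary antibodies (p-Ask1 Thr845, p-JNK Thr183/Tyr185, p-p38 Thr180/Tyr182, p-AMPK Thr172, GRP78, plus total proteins) were applied overnight at 4 °C, followed by HRP secondary and chemiluminescence. Data come from two or three independent experiments.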
A general note: Immunoblotting shows a protein as a band on a membrane.

Data set [2] deals with p53. Put plainly: p53 stabilization, Western blotting. As to conditions: 100 μM, 6 h. It is filed as cell-based.
Data set [3] concerns p38. Put plainly: p38 phosphorylation, Western blotting. As to conditions: MDA-MB-231 cells, 100 μM, 6 h. The class given is cell-based. The method, boiled down: as §1
For data set [4], the system named is JNK. Kind of data set: JNK phosphorylation, Western blotting. The class given is cell-based. As to conditions: MDA-MB-231 cells, 100 μM, 6 h. The method, boiled down:
as §1

Data set [5] deals with GRP78. Kind of data set: GRP78 induction. As to conditions: MDA-MB-231 cells, 100 μM, 6 h. The class given is cell-based. In outline: as §1
Data set [6] has as its system MDA-MB-231 cells. Kind of data set: Cell viability, Trypan blue assay. As to conditions: 48 h, 37 °C, n= 2 independent experiments. The class given is cell-based. In outline:
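Viability was scored by Trypan blue exclusion. MDA-MB-231 cells in 6-well plates were treated with the TAT-fused test peptide, a reverse-sequence TAT control or a reference Trx1 inhibitor for 48 h at 37 °C. Cells were washed with PBS, trypsinised and resuspended in medium. They were mixed with 0.4% trypan blue and counted on an automated cell counter. Results are mean ± SD of 2 independent experiments.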

The test system of data set [7] is Trx1-Ask1 interaction. Put plainly: Co-immunoprecipitation of Ask1 and Trx1 in cells. The class given is cell-based. As to conditions: MDA-MB-231 cells, 6 h; co-IP.
For data set [8] the following is noted: ref [45], [46]; cited from earlier work.
Data set [9] relates to AMPK. Put plainly: AMPK phosphorylation, Western blotting. It is filed as cell-based. As to conditions: MDA-MB-231 cells, 100 μM, 6 h. The method, boiled down:
as §1

Data set [10] has as its system Trx1. As to conditions: ref [44]; cited from earlier work.
Data set [11] concerns human Grx1. As to conditions: ref [53]; cited from earlier work.
In data set [12] the target is T1, Trx1 (Homo sapiens, UniProt P10599).
T1 sequence (P10599 1-105): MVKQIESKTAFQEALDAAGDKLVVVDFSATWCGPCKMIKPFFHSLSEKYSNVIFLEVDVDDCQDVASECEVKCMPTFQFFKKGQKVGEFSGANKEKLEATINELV
Kind of data set: Phage display selection. The class given is binding. As to conditions: trial 3; bait Trx1; elution with 1GP3; three rounds of bio-panning; DTT 1 mM.

Data set [13] deals with T2, Grx1 (Homo sapiens, UniProt P35754).
T2 sequence (P35754 1-106): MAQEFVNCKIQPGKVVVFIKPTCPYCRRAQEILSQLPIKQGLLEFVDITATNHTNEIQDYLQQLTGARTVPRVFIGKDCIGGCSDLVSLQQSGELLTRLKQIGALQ
Kind of data set: Grx1 de-glutathionylation enzyme assay. It is filed as biochemical. In outline:
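Coupled assay: Grx1 (40 ng) reduces Cys-SSG (100 μM), and glutathione reductase recycles the resulting GSSG while oxidising NADPH. Buffer was 0.1 M phosphate pH 7.4 with 1 mM EDTA, BSA, 0.2 mM NADPH, yeast GR (4 units) and 0.25 mM GSH. Grx1 was incubated with peptide at 10–200 μM. NADPH loss was followed at 340 nm. Initial rates were converted to percent inhibition, and values are mean ± SD, n=3 independent experiments.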

The conditions of data set [14]: not told.
Data set [15] has as its target T2, Grx1. Kind of data set: Phage display selection. As to conditions: trial 2; bait Grx1; elution with 1GP3; three rounds of bio-panning; DTT 1 mM. The class given is binding.
Data set [16] addresses T3, glutaredoxin 1 (Grx1), human, His-tagged, purified (human, UniProt P35754 1-106).
T3 sequence (looked up): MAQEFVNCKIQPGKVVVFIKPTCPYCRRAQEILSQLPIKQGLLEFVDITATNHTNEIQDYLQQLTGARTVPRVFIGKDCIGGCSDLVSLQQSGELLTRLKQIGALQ
Put plainly: SPR. A general note: Surface plasmon resonance follows binding to a sensor surface in real time, without labels.

For data set [17], the target named is T4, thioredoxin 1 (Trx1), human, His-tagged, purified (human, UniProt P10599 1-105).
T4 sequence (looked up): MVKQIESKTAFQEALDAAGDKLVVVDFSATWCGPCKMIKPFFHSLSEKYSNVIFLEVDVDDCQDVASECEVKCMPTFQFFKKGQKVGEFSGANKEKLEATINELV
Kind of data set: BLI.

Data set [18] concerns the target T3, glutaredoxin 1 (Grx1), human, …. Put plainly: BLI. (In general: In BLI a coated tip is dipped into the sample, and binding shifts an interference pattern.)
The target of data set [19] is T4, thioredoxin 1 (Trx1), human, …. Put plainly: pull-down.
Data set [20] has as its target T3, glutaredoxin 1 (Grx1), human, …. Kind of data set: pull-down.

“Also recorded” adds a separate entry of the source. No end group written: not given here.

Turning to `CCC(C)SSc1ncc[nH]1` (centres unmarked) [PX-12, sec-butyl 2-imidazoylyl disulfide], the Ask1 phosphorylation entry in [1] is “activated Ask1 by phosphorylation”. In addition, the p53 stabilization entry in data set [2] (MCF7 cells (wild-type p53, high Trx1)) is on record as “induced p53 stabilization”; in data set [2] (MDA-MB-231 cells (mutant p53 R280K)), “strong stabilization of mutant p53”. Also, the p38 phosphorylation entry in data set [3] is on record as “without p38 phosphorylation”. Further, the JNK phosphorylation entry in data set [4] is listed as “induced JNK phosphorylation”. Besides, in data set [5], the GRP78 induction entry is on record as “induced expression of GRP78”. The Cell viability entry in [6] is recorded as “significantly decreased viability; also recorded: potent cytotoxicity”. For the same molecule, the “Disruption of Trx1-Ask1 interaction in cells” value in data set [7] was “disrupted the Trx1-Ask1 interaction”. Also, the “Anti-tumor activity in clinical evaluation” value in [8] is “low anti-tumor activity”. Moreover, the AMPK phosphorylation entry in data set [9] is “phosphorylation of AMPK”. Moreover, the “Cys residues of Trx1 oxidized or modified” value in data set [10] was “catalytic C32 and redox-sensitive C73”. Regarding `N[C@@H](CCC(=O)N[C@@H](CS)C(=O)NCC(=O)O)C(=O)O` [reduced glutathione], in data set [11], the “Binding affinity with human Grx1” value is “does not have significant binding affinity”. In the case of AMYSRGT [2TP1], the “# of colony” value in data set [12] is 2. By IC50 is commonly meant the point on the concentration scale where inhibition reaches its midpoint. ANHTMQV [1GP3]: in [13], it took 46 µM to reach half-maximal inhibition (IC50). On to ETRWPNT [2GTP1], for which, in [13], the IC50 was 11 µM. Besides, the Cell permeability result in data set [14] is reported as “poor cell permeability”. As for GRYAIPL [2GP2], the “# of colony” value in data set [15] is given as 2.

As to RFADPRL [2TP2], the “# of colony” value in data set [12] is on record as 1. For the molecule SHYNYKV [1GP2], in data set [13] (Cys-SSG 100 μM substrate, 0.1 M phosphate pH 7.4, peptide 10–200 μM), the “Inhibition of Grx1 de-glutathionylation” value is reported as “did not have any inhibitory activity”. As to SLKTTMP [2TP3], the “# of colony” value in data set [12] was 1.

As for SVGSFSM [2GP1], the “# of colony” value in [15] stood at 1. Usually Kd stands for the constant that tells how readily two partners part at equilibrium. Lower therefore signals higher affinity. Take ANHTMQV (not fully specified (N-terminus); also: biotin, position not given here) [biotin-1GP3]: in data set [16], the Kd was determined as 38 ± 2 µM. Turning to ETRWPNT (not fully specified (N-terminus); also: biotinylated, position not given here) [biotinylated 2GTP1 peptide (biotin-2GTP1)], the Kd is 2.5 µM in data set [17] and 1.2 µM in data set [18]. For ETRWPNT [non-biotinylated 2GTP1], the binding result in data set [19] was “binds”. In the case of SHYNYKV (not fully specified (N-terminus); also: biotin, position not given here) [biotin-1GP2], in data set [20], the binding result is recorded as “binds”.
